Assay results published in ChEMBL document CHEMBL1133701, “Synthesis and human beta-adrenoceptor activity of 1-(3,5-diiodo-4- methoxybenzyl)-1,2,3,4-tetrahydroisoquinolin-6-ol derivatives in vitro” (J Med Chem, 2000).

Experiments:
[1] = molecular target: Beta-2 adrenergic receptor (Homo sapiens) (UniProt P07550); test: Agonistic potency against BETA2-AR expressed in CHO cells by using cAMP-RIA assay;MA means minimal activity; type: functional, cell-based
[2] = molecular target: Beta-3 adrenergic receptor (Homo sapiens) (UniProt P13945); test: Intrinsic activity against Beta3-AR expressed in CHO cells in cAMP-RIA assay; type: functional, cell-based
Sequence of Beta-3 adrenergic receptor (Homo sapiens) (P13945 whole entry, looked up): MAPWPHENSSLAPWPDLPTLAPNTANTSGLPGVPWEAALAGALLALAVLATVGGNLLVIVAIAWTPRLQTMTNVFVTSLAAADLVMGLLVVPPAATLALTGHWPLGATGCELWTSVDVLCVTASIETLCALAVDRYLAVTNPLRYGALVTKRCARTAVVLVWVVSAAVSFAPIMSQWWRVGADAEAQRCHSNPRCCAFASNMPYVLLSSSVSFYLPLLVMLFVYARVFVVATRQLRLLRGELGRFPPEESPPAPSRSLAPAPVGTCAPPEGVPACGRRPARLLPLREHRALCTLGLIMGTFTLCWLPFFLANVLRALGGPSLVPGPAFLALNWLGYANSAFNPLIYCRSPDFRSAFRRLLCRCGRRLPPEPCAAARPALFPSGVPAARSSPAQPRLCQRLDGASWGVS

[3] = molecular target: Beta-3 adrenergic receptor (Homo sapiens) (UniProt P13945); test: Agonistic potency against Beta3-AR expressed in CHO cells by using cAMP-RIA assay;MA means minimal activity; type: functional, cell-based
[4] = molecular target: Beta-2 adrenergic receptor (Homo sapiens) (UniProt P07550); settings: CHO
[5] = molecular target: Beta-3 adrenergic receptor (Homo sapiens) (UniProt P13945); test: Agonistic potency against Beta3-AR expressed in CHO cells by using cAMP-RIA assay; type: functional, cell-based
[6] = molecular target: Beta-2 adrenergic receptor (Homo sapiens) (UniProt P07550); settings: CHO; remark: listed apart in the source
[7] = molecular target: Beta-1 adrenergic receptor (Homo sapiens) (UniProt P08588); settings: CHO
Sequence of Beta-1 adrenergic receptor (Homo sapiens) (P08588 whole entry, looked up): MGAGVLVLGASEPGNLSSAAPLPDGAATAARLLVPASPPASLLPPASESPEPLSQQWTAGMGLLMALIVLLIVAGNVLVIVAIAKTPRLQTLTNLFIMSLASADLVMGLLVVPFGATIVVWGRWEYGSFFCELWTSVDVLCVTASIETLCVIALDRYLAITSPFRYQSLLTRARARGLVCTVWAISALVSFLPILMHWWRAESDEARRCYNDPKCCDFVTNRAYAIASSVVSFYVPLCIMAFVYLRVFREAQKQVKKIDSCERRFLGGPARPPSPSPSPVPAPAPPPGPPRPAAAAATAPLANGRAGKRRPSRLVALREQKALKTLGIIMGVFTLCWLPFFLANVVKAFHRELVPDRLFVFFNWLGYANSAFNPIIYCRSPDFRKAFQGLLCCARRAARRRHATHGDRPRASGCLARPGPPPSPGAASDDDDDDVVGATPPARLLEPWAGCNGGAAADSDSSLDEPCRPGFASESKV

[8] = molecular target: Beta-1 adrenergic receptor (Homo sapiens) (UniProt P08588); settings: CHO; remark: listed apart in the source
[9] = molecular target: Beta-3 adrenergic receptor (Homo sapiens) (UniProt P13945); settings: CHO
[10] = molecular target: Beta-3 adrenergic receptor (Homo sapiens) (UniProt P13945); settings: CHO; remark: listed apart in the source
[11] = molecular target: Beta-2 adrenergic receptor (Homo sapiens) (UniProt P07550); test: Agonistic potency against BETA2-AR expressed in CHO cells by using CRE-LUC assay;MA means minimal activity; type: functional, cell-based
In short: (§1)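 CHO cells transfected by electroporation (single 70-ms, 150-V pulse) with human receptor and CRE–luciferase reporter; seeded 40 000/well, grown 20 h, then exposed 4 h to drug at 10^-11–10^-4 M. Cells lysed, luciferase light read by luminometer, duplicates per concentration. Response as percent of maximum to (-)isoproterenol 10^-6 M; pKact = -log molar concentration giving 50% of own maximal response; mean ± SEM.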

[12] = molecular target: Beta-1 adrenergic receptor (Homo sapiens) (UniProt P08588); test: Agonistic potency against BETA1-AR expressed in CHO cells by using CRE-LUC assay;MA means minimal activity; type: functional, cell-based; in short: as §1
[13] = molecular target: Beta-2 adrenergic receptor (Homo sapiens) (UniProt P07550); settings: CHO; remark: listed apart in the source
[14] = molecular target: Beta-1 adrenergic receptor (Homo sapiens) (UniProt P08588); settings: CHO; remark: listed apart in the source
[15] = molecular target: Beta-2 adrenergic receptor (Homo sapiens) (UniProt P07550); settings: CHO; remark: listed apart in the source
[16] = molecular target: Beta-1 adrenergic receptor (Homo sapiens) (UniProt P08588); settings: CHO; remark: listed apart in the source
[17] = molecular target: Beta-3 adrenergic receptor (Homo sapiens) (UniProt P13945); test: Agonistic potency against Beta3-AR expressed in CHO cells by using cAMP-RIA assay; MA means minimal activity; type: functional, cell-based

Sequence of Beta-2 adrenergic receptor (Homo sapiens) (P07550 whole entry, looked up): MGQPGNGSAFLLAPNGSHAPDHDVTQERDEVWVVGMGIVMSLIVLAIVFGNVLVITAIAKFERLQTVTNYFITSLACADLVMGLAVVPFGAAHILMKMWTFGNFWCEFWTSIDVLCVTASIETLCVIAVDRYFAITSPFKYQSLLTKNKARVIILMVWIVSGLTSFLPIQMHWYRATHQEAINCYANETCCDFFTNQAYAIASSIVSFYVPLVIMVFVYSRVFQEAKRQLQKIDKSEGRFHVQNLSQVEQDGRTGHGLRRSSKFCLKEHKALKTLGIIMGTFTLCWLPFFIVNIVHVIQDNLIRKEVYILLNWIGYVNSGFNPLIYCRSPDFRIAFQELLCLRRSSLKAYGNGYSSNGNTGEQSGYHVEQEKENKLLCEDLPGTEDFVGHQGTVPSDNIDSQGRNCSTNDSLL

Structure (SMILES)	MA [1]	IA [2]	IA [4]	pK [5]	pK [6]	IA [9]	pK [10]	also measured
COc1c(I)cc(CC2NCCc3c2cc(I)c(O)c3I)cc1I (stereo not drawn)	Partial agonist	18	6	–	–	–	–	MA [3]: Partial agonist
COc1c(I)cc(CC2NCCc3cc(O)c(O)cc32)cc1I (stereo not drawn)	–	120	52	8.76	8.84	–	–	IA [7]: 103; pK [8]: 8.11
COc1c(I)cc(CC2NCCc3c2ccc(O)c3Br)cc1I (stereo not drawn)	Partial agonist	31	26	8.25	–	–	–	–
COc1c(I)cc(CC2NCCc3c2ccc(O)c3I)cc1I (stereo not drawn)	–	8	65	–	6.77	–	–	MA [3]: Partial agonist
CC(C)NCC(O)c1ccc(O)c(O)c1 (stereo not drawn)	–	–	–	–	–	100	7.74	–
COc1cc(C[C@@H]2NCCc3cc(O)c(O)cc32)cc(OC)c1OC	–	95	95	8.6	8.33	–	–	IA [7]: 109; pK [8]: 8.7
COc1c(I)cc(CC2NCCc3ccccc32)cc1I (stereo not drawn)	Partial agonist	52	15	8.2	–	62	7.54	MA [11]: Partial agonist; MA [12]: Partial agonist; IA [13]: 21; IA [14]: 22
COc1c(I)cc(CC2NCCc3cc(O)c(I)cc32)cc1I (stereo not drawn)	Partial agonist	35	4	7.92	–	–	–	–
COc1c(I)cc(CC2NCCc3cc(O)ccc32)cc1I (stereo not drawn)	–	106	44	7.88	6.87	90	7.45	pK [15]: 6.36; pK [16]: 5.71; IA [13]: 38; IA [14]: 58
COc1c(I)cc(CC2NCCc3c2cc(Br)c(O)c3Br)cc1I (stereo not drawn)	–	20	3	–	–	–	–	MA [17]: Partial agonist
